# Source: ChEMBL document CHEMBL4266038, “Total Synthesis of Xanthoangelol B and Its Various Fragments: Toward Inhibition of Virulence Factor Production of Staphylococcus aureus” (J Med Chem, 2018)
# Active and inactive are the calls of the source. The rule behind the calls is not given here.
# Tests used:
# [1] = tested on: Staphylococcus aureus subsp. aureus USA300; assay: Inhibition of methicillin-resistant Staphylococcus aureus USA300 SaeRS Tn551 deletion mutant assessed as reduction in alpha-hemolysin mediated hemolysis of human erythrocytes at 8 uM after 8 hrs by ELISA relative to control
# In short: (§1)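 Overnight cultures of wild-type USA300 or the saeS mutant were diluted 1:100 in TSB and grown to OD600 = 1. Cells at 5x10^5/ml were grown with compound for 8 h at 37 °C, 250 rpm. Supernatants were mixed 1:1 with 5% DPBS-washed human RBC for 30 min, then centrifuged, and hemolysis was read at OD540. Experiments were run in triplicate.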
# [2] = tested on: Staphylococcus aureus subsp. aureus USA300; assay: Inhibition of methicillin-resistant Staphylococcus aureus USA300 SaeRS assessed as reduction in alpha-hemolysin mediated hemolysis of human erythrocytes at 4 uM after 8 hrs by ELISA; in short: as §1
# [3] = tested on: Staphylococcus aureus subsp. aureus USA300; assay: Inhibition of methicillin-resistant Staphylococcus aureus USA300 SaeRS assessed as reduction in alpha-hemolysin mediated hemolysis of human erythrocytes at 8 uM after 8 hrs by ELISA; in short: as §1
# [4] = tested on: Staphylococcus aureus subsp. aureus USA300; assay: Inhibition of methicillin-resistant Staphylococcus aureus USA300 SaeRS Tn551 deletion mutant assessed as reduction in alpha-hemolysin mediated hemolysis of human erythrocytes at 15 uM after 8 hrs by ELISA relative to control; in short: as §1
compound,measurement,setting,value
C=C(C)C(O)CC/C(C)=C/Cc1c(O)ccc(C(=O)/C=C/c2ccc(O)cc2)c1O (stereo unspecified) [XANTHOANGELOL B],inhibition,[1],86.9%
same,inhibition,[2],Active
same,inhibition,[3],Active
C=C(C)C(O)CC/C(C)=C/Cc1c(O)ccc(C(=O)CC(O)c2ccc(O)cc2)c1O (stereo unspecified),inhibition,[2],Active
same,inhibition,[3],Active
same,inhibition,[4],87.4%
